ChEMBL document CHEMBL1137717, “Synthesis and in vitro antiproliferative activity of novel 1-benzhydrylpiperazine derivatives against human cancer cell lines” (Eur J Med Chem, 2009)

How the values were obtained:
HepG2 = experiment: Cytotoxicity against human HepG2 cells assessed as cell survival at 100 uM after 24 hrs by MTT assay relative to control; assay type: functional; details: HepG2, 24 h, read-out: Survival
Summary of the method: (§1)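 Cells grown in DMEM with 10% FCS (HT-29 in McCoy's with 10% FCS), seeded in 96-well plates, and grown 48 h before dosing. Exposed to 100 µM final compound (0.1% DMSO) for 24 h at 37 °C. MTT 1 mg/ml in medium was added for 4 h, formazan dissolved in DMSO, and A570 read. Survival is relative to the 0.1% DMSO control (100%); triplicate, mean ± SD.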

HT-29 = experiment: Cytotoxicity against human HT-29 cells assessed as cell survival at 100 uM after 24 hrs by MTT assay relative to control; assay type: functional; details: HT-29, 24 h, read-out: Survival; summary of the method: as §1
MCF7 = experiment: Cytotoxicity against human MCF7 cells assessed as cell survival at 100 uM after 24 hrs by MTT assay relative to control; assay type: functional; details: MCF7, 24 h, read-out: Survival; summary of the method: as §1
[1] = Cytotoxicity against human NF103 cells assessed as cell survival at 100 uM after 24 hrs by MTT assay relative to control; assay type: cell-based; details: read-out: Survival; summary of the method: as §1
HeLa = experiment: Cytotoxicity against human HeLa cells assessed as cell survival at 100 uM after 24 hrs by MTT assay relative to control; assay type: functional; details: read-out: Survival; summary of the method: as §1

SMILES | viability at 100 µM (HepG2) [%] | viability at 100 µM (HT-29) [%] | viability at 100 µM (MCF7) [%] | viability at 24 h, 100 µM [1] [%] | viability at 100 µM (HeLa) [%]
S=C(Nc1cccc(Cl)c1)N1CCN(C(c2ccccc2)c2ccccc2)CC1 | 69.5 | 69.3 | 73.6 | 56.8 | 69.8
S=C(Nc1ccc(Cl)cc1)N1CCN(C(c2ccccc2)c2ccccc2)CC1 | 66.2 | 73.8 | 66.9 | 54.8 | 73.9
Fc1ccc(NC(=S)N2CCN(C(c3ccccc3)c3ccccc3)CC2)cc1 | 45.4 | 47.4 | 43.9 | 52.7 | 48.4
O=C(N1CCCC1)N1CCN(C(c2ccccc2)c2ccccc2)CC1 | 66.2 | 70.2 | 71.4 | 54 | 64.2
O=C(C1CC1)N1CCN(C(c2ccccc2)c2ccccc2)CC1 | 62.9 | 72 | 61 | 55.1 | 70.3
O=S(=O)(c1ccccc1)N1CCN(C(c2ccccc2)c2ccccc2)CC1 | 66.2 | 69.3 | 68.1 | 57.4 | 61.9
O=S(=O)(CC(F)(F)F)N1CCN(C(c2ccccc2)c2ccccc2)CC1 | 47.8 | 43.6 | 41.1 | 54.9 | 47.7
O=C(N1CCOCC1)N1CCN(C(c2ccccc2)c2ccccc2)CC1 | 61.9 | 63.4 | 68.7 | 56.1 | 53.9
COc1ccccc1NC(=S)N1CCN(C(c2ccccc2)c2ccccc2)CC1 | 61 | 62.1 | 54.5 | 59.7 | 56.8
COc1cccc(NC(=S)N2CCN(C(c3ccccc3)c3ccccc3)CC2)c1 | 64.5 | 64.8 | 58.7 | 57.8 | 72.8
S=C(Nc1ccc(Cl)cc1Cl)N1CCN(C(c2ccccc2)c2ccccc2)CC1 | 59.2 | 68.2 | 45.6 | 53.5 | 45.5
CC1(C)C2CCC1(CS(=O)(=O)N1CCN(C(c3ccccc3)c3ccccc3)CC1)C(=O)C2 (stereo not given) | 72.6 | 79.2 | 61.7 | 60.4 | 65.2
COc1ccc(NC(=S)N2CCN(C(c3ccccc3)c3ccccc3)CC2)cc1 | 48.8 | 55.6 | 63.7 | 55.9 | 66
S=C(Nc1ccccc1Cl)N1CCN(C(c2ccccc2)c2ccccc2)CC1 | 71.8 | 70.8 | 69.8 | 59.1 | 63.1
O=C(c1ccno1)N1CCN(C(c2ccccc2)c2ccccc2)CC1 | 46.1 | 47.5 | 44.2 | 58.6 | 46.8
O=S(=O)(c1ccc(Cl)cc1F)N1CCN(C(c2ccccc2)c2ccccc2)CC1 | 70.1 | 76.3 | 64 | 61 | 61.9
